Assay results pooled from the literature.
Protocols differ between the studies behind these lines. pIC50: −log10 of the molar value.
Target: ALK tyrosine kinase receptor (ALK, Homo sapiens, UniProt Q9UM73)

| Compound | assay | setting | pIC50 |
| --- | --- | --- | --- |
| CC(C)(C)n1nc(-c2cnc3cc(OC4CC4)ccc3c2)c(C(N)=O)c1N | cell-free assay | – | < 5.00 |
| O=[N+]([O-])c1cccc(-c2cnc3[nH]c4ccccc4c3c2)c1 | enzyme activity, inhibitor, ELISA | – | < 5.00 |
| CC(C)(C)n1nc(-c2ccc3nc(OC4CC4)ccc3c2)c(C(N)=O)c1N | cell-free assay | – | < 5.00 |
| COc1ccc2c(Oc3ccc4c(C(=O)Nc5ccccc5N)cccc4c3)ccnc2c1 | enzyme activity, inhibitor | – | < 6.30 |
| Clc1cnc2[nH]c3ccc(-c4ccc(N5CCOCC5)cn4)cc3c2c1 | enzyme activity, inhibitor, ELISA | – | < 5.00 |
| Cc1cc(-c2ccnc(C#N)c2)n[nH]1 | enzyme activity, inhibitor, TR-FRET | – | 3.89 |
| CCn1ncc2c1-c1cnc(N)c(c1)O[C@H](C)c1cc(F)ccc1-c1nn(C)nc1C2 | enzyme activity, inhibitor, radiometric | – | 8.96 |
| C=CC(=O)Nc1cc(Nc2nccc(Nc3cc(Cl)c(F)cc3C(C)(C)O)n2)c(OC)cc1N1CC[C@@H](N(C)C)C1 | enzyme activity, inhibitor | with preincubation | 5.93 |
| Cc1cc(-c2cc(C#N)ccc2O[C@@H]2C[C@@H]2c2ccc(F)cc2F)n[nH]1 | enzyme activity, inhibitor, TR-FRET | – | 5.89 |
| Cc1cc(Nc2cc(CN3CCOCC3)c3nc(C)c(Cc4ccc(Cl)cc4F)n3n2)n[nH]1 | enzyme activity, inhibitor, TR-FRET | – | 6.86 |
| Cc1cc(-c2cccc(Cl)c2)n[nH]1 | enzyme activity, inhibitor, TR-FRET | – | 4.18 |
| c1ccc(CCc2ccc3[nH]c4ncc(-c5ccc6c(c5)OCO6)cc4c3c2)cc1 | enzyme activity, inhibitor, ELISA | – | < 5.00 |
| Cc1cc(-c2cccc(C#N)c2)n[nH]1 | enzyme activity, inhibitor, TR-FRET | – | 4.29 |
| COc1cccc(Nc2cnc3[nH]c4ccc(CCc5ccccc5)cc4c3c2)c1 | enzyme activity, inhibitor, ELISA | – | < 5.00 |
